Assay results reported in ChEMBL document CHEMBL2034931, “Discovery of Novel Small Molecule Mer Kinase Inhibitors for the Treatment of Pediatric Acute Lymphoblastic Leukemia” (ACS Med Chem Lett, 2012).

Tests used:
[1] = target: T1, Tyrosine-protein kinase Mer (Homo sapiens, UniProt Q12866); assay: Inhibition of Mer expressed in Escherichia coli BL21 (DE3) cells using EFPIYDFLPAKKK-CONH2 as substrate after 180 mins by microfluid capillary electrophoresis assay
T1 sequence (Q12866 whole entry): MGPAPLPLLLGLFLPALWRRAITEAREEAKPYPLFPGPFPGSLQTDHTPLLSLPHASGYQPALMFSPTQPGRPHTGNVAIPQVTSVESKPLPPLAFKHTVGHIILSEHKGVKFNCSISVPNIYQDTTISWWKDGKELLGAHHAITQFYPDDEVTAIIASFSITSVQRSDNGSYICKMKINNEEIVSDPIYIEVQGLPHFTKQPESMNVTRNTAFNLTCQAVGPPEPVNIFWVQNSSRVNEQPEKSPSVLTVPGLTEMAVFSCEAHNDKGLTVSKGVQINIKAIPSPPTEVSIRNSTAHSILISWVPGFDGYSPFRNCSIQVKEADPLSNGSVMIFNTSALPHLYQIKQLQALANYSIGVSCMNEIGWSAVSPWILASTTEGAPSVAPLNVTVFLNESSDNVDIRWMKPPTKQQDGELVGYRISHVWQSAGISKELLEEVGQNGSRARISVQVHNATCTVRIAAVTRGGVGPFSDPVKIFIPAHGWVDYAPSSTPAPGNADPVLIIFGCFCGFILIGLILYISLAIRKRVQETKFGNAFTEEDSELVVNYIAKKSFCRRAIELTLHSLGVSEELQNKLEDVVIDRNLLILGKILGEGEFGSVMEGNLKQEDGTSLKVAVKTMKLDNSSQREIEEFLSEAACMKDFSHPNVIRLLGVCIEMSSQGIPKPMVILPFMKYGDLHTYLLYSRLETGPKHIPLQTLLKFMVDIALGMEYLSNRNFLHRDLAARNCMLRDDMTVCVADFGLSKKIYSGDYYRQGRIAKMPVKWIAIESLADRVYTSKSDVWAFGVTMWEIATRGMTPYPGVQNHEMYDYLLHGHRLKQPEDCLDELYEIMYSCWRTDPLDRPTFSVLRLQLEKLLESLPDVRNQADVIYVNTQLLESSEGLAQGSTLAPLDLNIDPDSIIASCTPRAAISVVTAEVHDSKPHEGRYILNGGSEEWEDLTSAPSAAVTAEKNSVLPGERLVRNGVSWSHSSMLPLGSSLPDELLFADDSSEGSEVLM

[2] = target: T2, Tyrosine-protein kinase receptor UFO (Homo sapiens, UniProt P30530); assay: Inhibition of Axl using KKKKEEIYFFF-CONH2 as substrate after 180 mins by microfluid capillary electrophoresis assay
T2 sequence (P30530 whole entry): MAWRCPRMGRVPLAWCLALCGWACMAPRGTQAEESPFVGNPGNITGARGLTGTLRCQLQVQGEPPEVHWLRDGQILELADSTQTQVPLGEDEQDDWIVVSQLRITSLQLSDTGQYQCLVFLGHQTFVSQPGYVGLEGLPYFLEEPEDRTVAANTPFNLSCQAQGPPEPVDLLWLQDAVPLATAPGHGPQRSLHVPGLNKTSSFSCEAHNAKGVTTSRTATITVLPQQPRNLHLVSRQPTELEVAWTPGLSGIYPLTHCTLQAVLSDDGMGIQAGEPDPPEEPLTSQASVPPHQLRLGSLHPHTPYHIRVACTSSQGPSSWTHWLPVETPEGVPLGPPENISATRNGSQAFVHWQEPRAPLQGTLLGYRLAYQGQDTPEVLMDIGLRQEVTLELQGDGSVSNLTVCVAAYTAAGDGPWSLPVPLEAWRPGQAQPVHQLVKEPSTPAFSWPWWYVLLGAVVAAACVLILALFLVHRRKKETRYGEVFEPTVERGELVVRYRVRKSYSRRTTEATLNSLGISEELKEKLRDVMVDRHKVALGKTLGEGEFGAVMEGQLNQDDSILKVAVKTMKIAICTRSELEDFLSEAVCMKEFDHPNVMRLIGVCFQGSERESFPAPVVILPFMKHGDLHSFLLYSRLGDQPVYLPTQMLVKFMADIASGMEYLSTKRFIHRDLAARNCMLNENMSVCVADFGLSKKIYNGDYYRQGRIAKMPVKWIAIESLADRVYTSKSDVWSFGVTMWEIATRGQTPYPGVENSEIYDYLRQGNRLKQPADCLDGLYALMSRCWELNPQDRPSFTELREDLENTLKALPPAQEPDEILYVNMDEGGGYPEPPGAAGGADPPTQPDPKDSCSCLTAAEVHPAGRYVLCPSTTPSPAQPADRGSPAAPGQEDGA

[3] = target: T3, Tyrosine-protein kinase receptor TYRO3 (Homo sapiens, UniProt Q06418); assay: Inhibition of Tyro3 using EFPIYDFLPAKKK-CONH2 as substrate after 180 mins by microfluid capillary electrophoresis assay
T3 sequence (Q06418 whole entry): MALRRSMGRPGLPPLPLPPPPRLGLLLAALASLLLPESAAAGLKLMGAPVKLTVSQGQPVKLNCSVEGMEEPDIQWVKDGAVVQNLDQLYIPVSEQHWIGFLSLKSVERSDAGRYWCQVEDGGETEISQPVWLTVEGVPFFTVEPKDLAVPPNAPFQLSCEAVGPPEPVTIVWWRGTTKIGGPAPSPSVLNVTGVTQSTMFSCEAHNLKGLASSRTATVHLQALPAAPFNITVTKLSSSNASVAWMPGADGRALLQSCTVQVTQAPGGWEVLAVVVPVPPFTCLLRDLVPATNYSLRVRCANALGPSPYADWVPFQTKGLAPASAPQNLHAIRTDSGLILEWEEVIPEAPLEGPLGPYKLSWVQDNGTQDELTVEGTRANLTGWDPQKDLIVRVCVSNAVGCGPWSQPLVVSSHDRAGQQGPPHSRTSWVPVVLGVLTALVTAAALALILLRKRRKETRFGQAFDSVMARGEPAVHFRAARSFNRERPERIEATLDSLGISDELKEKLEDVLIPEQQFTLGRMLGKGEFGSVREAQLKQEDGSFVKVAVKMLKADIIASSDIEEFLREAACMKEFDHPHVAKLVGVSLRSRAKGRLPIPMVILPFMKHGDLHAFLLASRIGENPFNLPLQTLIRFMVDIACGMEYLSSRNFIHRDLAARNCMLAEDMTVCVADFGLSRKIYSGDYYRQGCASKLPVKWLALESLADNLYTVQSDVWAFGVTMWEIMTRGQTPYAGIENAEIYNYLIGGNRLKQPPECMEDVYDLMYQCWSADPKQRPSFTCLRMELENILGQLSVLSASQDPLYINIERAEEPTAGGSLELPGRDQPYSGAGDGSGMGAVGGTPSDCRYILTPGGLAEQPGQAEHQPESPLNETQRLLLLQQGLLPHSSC

[4] = target: Receptor-type tyrosine-protein kinase FLT3 (Homo sapiens) (UniProt P36888); assay: Inhibition of FLT3 at 10 times IC50 concentration after 90 mins in presence of ATP
Method in brief: (§1)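 Single-concentration screen across a kinase panel spanning the main kinase families, the TAM family and the related MET family. Each sample was run in duplicate, and the read-out was percent inhibition of kinase activity.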

[5] = target: MAP kinase-activated protein kinase 2 (Homo sapiens) (UniProt P49137); assay: Inhibition of MAPKAPK2 at 10 times IC50 concentration after 90 mins in presence of ATP; method in brief: as §1
[6] = target: Proto-oncogene tyrosine-protein kinase receptor Ret (Homo sapiens) (UniProt P07949); assay: Inhibition of Ret at 10 times IC50 concentration after 90 mins in presence of ATP; method in brief: as §1
[7] = test system: Proto-oncogene tyrosine-protein kinase receptor Ret (Homo sapiens), P07949 [Y791F]; assay: Inhibition of Ret Y791F mutant at 10 times IC50 concentration after 90 mins in presence of ATP; method in brief: as §1
Mus musculus [8] = assay: Oral bioavailability in Swiss mouse at 3 mg/kg; assay type: ADME, organism-based; conditions: in vivo
Mus musculus [9] = assay: Volume of distribution at steady state in Swiss mouse at 3 mg/kg, iv; assay type: ADME, organism-based; design: dose 3 mg/kg, route intravenous; conditions: in vivo

Receptor-type tyrosine-protein kinase FLT3 (Homo sapiens), sequence (P36888 whole entry): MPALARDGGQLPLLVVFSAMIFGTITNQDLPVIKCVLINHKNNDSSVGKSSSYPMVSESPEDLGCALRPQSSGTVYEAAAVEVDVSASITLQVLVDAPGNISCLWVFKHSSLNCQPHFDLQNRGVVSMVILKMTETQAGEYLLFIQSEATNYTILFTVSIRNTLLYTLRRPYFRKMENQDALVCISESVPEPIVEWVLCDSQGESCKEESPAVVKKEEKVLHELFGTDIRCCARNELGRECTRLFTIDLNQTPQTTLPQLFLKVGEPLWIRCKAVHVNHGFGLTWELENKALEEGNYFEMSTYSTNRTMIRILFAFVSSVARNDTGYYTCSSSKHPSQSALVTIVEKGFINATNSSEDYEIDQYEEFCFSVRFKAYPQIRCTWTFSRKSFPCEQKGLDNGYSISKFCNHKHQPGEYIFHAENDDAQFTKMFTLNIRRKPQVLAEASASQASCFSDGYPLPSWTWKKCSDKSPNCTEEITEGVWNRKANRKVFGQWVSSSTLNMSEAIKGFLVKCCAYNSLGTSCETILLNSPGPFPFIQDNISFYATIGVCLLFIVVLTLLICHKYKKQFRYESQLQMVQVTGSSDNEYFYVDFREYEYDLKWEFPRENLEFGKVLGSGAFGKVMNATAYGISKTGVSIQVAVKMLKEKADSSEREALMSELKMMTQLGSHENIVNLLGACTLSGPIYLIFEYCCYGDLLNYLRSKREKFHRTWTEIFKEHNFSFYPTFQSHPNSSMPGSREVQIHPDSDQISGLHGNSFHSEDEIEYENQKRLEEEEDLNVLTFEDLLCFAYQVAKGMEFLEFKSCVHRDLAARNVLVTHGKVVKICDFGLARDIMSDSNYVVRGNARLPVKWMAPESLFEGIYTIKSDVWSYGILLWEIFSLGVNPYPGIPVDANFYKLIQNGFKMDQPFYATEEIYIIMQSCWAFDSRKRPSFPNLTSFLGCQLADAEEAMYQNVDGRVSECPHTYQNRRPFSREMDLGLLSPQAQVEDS
Proto-oncogene tyrosine-protein kinase receptor Ret (Homo sapiens), sequence (P07949 whole entry): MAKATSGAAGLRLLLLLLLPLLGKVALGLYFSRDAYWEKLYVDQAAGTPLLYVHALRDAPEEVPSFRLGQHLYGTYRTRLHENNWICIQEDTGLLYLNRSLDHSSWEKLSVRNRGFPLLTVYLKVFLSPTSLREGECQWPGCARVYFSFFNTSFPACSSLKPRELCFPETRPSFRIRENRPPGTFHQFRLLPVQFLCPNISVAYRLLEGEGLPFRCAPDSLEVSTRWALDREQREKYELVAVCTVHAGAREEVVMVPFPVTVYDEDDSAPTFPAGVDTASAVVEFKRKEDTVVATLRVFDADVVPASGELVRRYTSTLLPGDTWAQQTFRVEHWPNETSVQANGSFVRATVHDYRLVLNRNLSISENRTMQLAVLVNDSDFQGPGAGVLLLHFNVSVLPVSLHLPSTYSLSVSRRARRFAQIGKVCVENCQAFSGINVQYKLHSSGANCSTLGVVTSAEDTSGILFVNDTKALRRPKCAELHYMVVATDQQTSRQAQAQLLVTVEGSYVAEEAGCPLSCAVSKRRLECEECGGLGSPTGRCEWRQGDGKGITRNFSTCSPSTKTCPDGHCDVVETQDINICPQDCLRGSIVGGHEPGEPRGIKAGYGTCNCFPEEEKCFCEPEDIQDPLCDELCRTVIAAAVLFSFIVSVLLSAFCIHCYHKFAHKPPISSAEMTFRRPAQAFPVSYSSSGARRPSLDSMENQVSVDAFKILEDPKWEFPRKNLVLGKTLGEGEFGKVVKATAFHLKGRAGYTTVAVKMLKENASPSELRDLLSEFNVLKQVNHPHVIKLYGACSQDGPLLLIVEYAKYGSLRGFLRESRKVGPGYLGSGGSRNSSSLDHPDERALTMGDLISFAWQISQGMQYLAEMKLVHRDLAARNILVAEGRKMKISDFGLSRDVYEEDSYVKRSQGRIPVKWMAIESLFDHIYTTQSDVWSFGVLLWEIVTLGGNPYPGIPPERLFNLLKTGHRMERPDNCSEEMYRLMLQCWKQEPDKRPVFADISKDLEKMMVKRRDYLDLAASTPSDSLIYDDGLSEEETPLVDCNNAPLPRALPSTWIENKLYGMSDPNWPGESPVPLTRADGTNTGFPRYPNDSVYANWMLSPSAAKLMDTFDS
MAP kinase-activated protein kinase 2 (Homo sapiens), sequence (P49137 whole entry, looked up): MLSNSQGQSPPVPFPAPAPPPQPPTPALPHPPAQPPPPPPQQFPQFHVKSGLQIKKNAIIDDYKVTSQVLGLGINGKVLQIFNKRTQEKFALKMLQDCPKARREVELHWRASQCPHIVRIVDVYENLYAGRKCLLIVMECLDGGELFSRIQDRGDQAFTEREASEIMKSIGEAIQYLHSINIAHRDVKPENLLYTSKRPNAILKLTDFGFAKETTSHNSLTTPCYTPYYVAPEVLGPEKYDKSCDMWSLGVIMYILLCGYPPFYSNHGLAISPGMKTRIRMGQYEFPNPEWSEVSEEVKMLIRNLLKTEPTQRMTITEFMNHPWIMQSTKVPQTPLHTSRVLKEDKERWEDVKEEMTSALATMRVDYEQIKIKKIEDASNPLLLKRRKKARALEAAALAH
Proto-oncogene tyrosine-protein kinase receptor Ret (Homo sapiens), P07949 [Y791F], sequence (P07949 whole entry Y791F): as the sequence (P07949 whole entry) above, with Y791F counted along it

Row | inhibition [4] [%] | inhibition [5] [%] | inhibition [6] [%] | inhibition [7] [%] | SMILES | IC50 [2] [µM] | IC50 [3] [µM] | also measured
1 | – | – | – | – | CC(C)n1cnc2c(Nc3cccc(Cl)c3)nc(NCCO)nc21 | – | – | IC50 [1]: 11 µM
2 | – | – | – | – | CNc1ncc2c(C(C)C)nn(C[C@@H]3CCCN3)c2n1 | > 30 | > 30 | –
3 | – | – | – | – | CNc1ncc2c(C(C)C)nn(CC3CCNCC3)c2n1 | > 30 | > 30 | –
4 | 82 | 94 | 79 | 67 | N[C@H]1CC[C@H](Cn2nc(-c3ccc(N4CCNCC4)cc3)c3cnc(NCCCc4ccccc4)nc32)CC1 | – | – | –
5 | 82 | 92 | 59 | 56 | CCCCNc1ncc2c(-c3ccc(F)cc3)nn(C[C@H]3CC[C@H](N)CC3)c2n1 [PYRAZOLOPYRIMIDINE] | – | – | F (Mus musculus [8]): 57%; Vdss (Mus musculus [9]): 5.83 L/kg
